Screening results deposited in PubChem BioAssay by Broad Institute.
Sampled rows, rich in hits. Any-hit rate of the full collection: about 1.7%.
SR-BI DiI-HDL act – enhances SR-BI lipid uptake from DiI-HDL. CHO ldlA[mSR-BI] cells, DiI-HDL uptake fluorescence, 3 h; 100 = double the neutral-control signal. activation, % at 12.5 µM. actives 0.096% (n = 320,000);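 active = mean replicate activation of at least 60% and every replicate at or above 60%; inconclusive = mean or all-replicate condition met, but not both; inactive = mean below 60% and not all replicates reaching 60%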;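 note: 0% = median plate neutral-control signal and 100% = twice that signal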
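Material – SR-BI-overexpressing, LDLR-lacking CHO cells · Medium – BSA-supplemented, HEPES-buffered Ham's F12, pH 7.4 · Doses – single concentration · Times – compound with DiI-HDL co-incubation, 3 h at 37 °C · Measured by – bottom-read fluorescence, 550/595 nm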
Vif imaging – blocks HIV Vif function; HEK293T cells, Vif self-association by quenched fluorescence, imaging, 24 h; inhibition, % at 7.49 µM; actives 0.35% (n = 340,000); in the data active = inhibition above about 50%, passing the limit was not always enough; inconclusive = no clear call, values can overlap the other calls; inactive = below about 31%
Statin myotox sup – suppressors of simvastatin-induced myotoxicity in C2C12 myotubes; actives 0.78% (n = 330,000); rescue of ATP level, % at 7.49 µM; AID 602340; ATP luminescence, 48 h; scaled: DMSO 0, geranylgeraniol control 100;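 active = mean ATP rescue above about 67%, or every replicate alone reaching that limit, limit read from the data, passing the limit was not always enough; inconclusive = no clear call, values can overlap the other calls; inactive = mean under the limit and some replicate under it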;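 note: myotubes were challenged with 10 µM simvastatin during compound exposure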
SR-BI HDL uptake – blocks mouse SR-BI lipid uptake from DiI-HDL; ldlA[mSR-BI] CHO cells, DiI-HDL uptake fluorescence, 3 h; AID 488896; inhibition, % at 12.5 µM; actives 0.96% (n = 320,000);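 active = mean replicate inhibition of at least 70% and a set share of replicates each scoring 70 or more; inconclusive = meets just one of the two criteria; inactive = fails both criteria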;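 note: 0% = median of neutral control wells and 100% = median of positive control wells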
Target sequence (Q61009 whole entry, looked up): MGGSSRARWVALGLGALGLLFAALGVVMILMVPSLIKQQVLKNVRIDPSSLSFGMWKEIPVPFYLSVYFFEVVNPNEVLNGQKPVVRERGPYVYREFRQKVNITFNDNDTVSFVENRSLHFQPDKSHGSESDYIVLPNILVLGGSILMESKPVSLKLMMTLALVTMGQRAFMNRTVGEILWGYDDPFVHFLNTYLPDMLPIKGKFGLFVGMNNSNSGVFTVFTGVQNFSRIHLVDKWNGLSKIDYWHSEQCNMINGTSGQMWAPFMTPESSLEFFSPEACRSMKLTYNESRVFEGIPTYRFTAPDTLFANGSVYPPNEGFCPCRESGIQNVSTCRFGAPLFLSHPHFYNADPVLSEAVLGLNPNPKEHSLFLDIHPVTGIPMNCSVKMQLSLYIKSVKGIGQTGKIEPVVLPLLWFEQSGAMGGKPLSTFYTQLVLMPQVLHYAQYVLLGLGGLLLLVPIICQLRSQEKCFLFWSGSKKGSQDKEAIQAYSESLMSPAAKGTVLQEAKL
The depositor's hits bear a star.

How did C[C@@H]1CN([C@@H](C)CO)C(=O)Cc2cc(NC(=O)Nc3ccc(F)cc3)ccc2O[C@@H]1CN(C)C(=O)Nc1ccc2c(c1)OCO2 do in these assays?
Statin myotox sup: -31

What do the screens show for `COc1ccc(NC(=O)c2cnn(-c3ccccc3)c2C)c(OC)c1`?
SR-BI DiI-HDL act: 8; Vif imaging: 3; Statin myotox sup: -4; SR-BI HDL uptake: -8

How did O=C(CC(F)(F)F)N1C[C@H]2[C@@H](c3ccccc31)[C@@H](CO)N2C(=O)Cc1cccnc1 do in these assays?
Statin myotox sup: -2

How did O=C(Nc1ccc2c(c1)nc1n2CCOC1)c1ccccc1 do in these assays?
SR-BI DiI-HDL act: 2; Vif imaging: 58*; Statin myotox sup: -24; SR-BI HDL uptake: -2

How did O=C(CN1C(=O)c2cccc3cccc1c23)N1CCN(Cc2ccc3c(c2)OCO3)CC1 do in these assays?
SR-BI DiI-HDL act: -16; Vif imaging: -21; SR-BI HDL uptake: 16

Results for CO[C@H]1CC[C@@H]2CCOc3ccc(C#N)cc3C(=O)N(C)C[C@@H](c3ccccc3)CC(=O)N(C)C[C@@H]1O2 ?
Statin myotox sup: 0

How did O=C(Nc1ccc(-c2cn3c(n2)SCC3)cc1)c1ccc2c(c1)OCO2 do in these assays?
SR-BI DiI-HDL act: -82; Vif imaging: 2; Statin myotox sup: 5; SR-BI HDL uptake: 82*

Results for Cc1cc(N2CCN(S(=O)(=O)Cc3ccccc3)CC2)n2ncnc2n1 ?
SR-BI DiI-HDL act: -11; Vif imaging: 26; Statin myotox sup: 4; SR-BI HDL uptake: 11

How did O=C(Nc1ccc2c(c1)OCO2)N[C@H]1CC[C@H](CCNC(=O)C2CC2)O[C@H]1CO do in these assays?
Statin myotox sup: 3

Results for CCOc1ccc(C(C)=O)cc1CSc1nnc(-c2ccoc2C)n1N ?
Vif imaging: 4; Statin myotox sup: -21; SR-BI HDL uptake: 71*

How did COc1ccc(C#Cc2cnc3c(c2)C(=O)N([C@H](C)CO)C[C@H](C)[C@H](CN(C)Cc2cccc(C(F)(F)F)c2)O3)cc1OC do in these assays?
Statin myotox sup: 152*

Results for CN(C)C(=O)c1ccc(-c2ccc([C@H]3[C@@H](C#N)N(C(=O)C4CCOCC4)[C@H]3CO)cc2)cc1 ?
Statin myotox sup: 1

What do the screens show for `COc1cc(OC)cc(C(=O)Nc2ccccc2C(=O)N2CCCC2)c1`?
SR-BI DiI-HDL act: 26; Vif imaging: -4; Statin myotox sup: 115*; SR-BI HDL uptake: -26

What do the screens show for `O=C(CNc1cccc(F)c1)N1CCc2ccccc2C1`?
SR-BI DiI-HDL act: 24; Vif imaging: -7; Statin myotox sup: 118*; SR-BI HDL uptake: -24

What do the screens show for `C[C@@H]1CN([C@@H](C)CO)C(=O)Cc2cc(NS(C)(=O)=O)ccc2O[C@H]1CN(C)C(=O)Nc1ccc(F)cc1`?
Statin myotox sup: 20

What do the screens show for `COc1ccc(C(CC(=O)O)c2cc(OC)c(OC)c(OC)c2)cc1OC` (configuration not stated)?
SR-BI DiI-HDL act: 430*; Vif imaging: -5; SR-BI HDL uptake: -430

What do the screens show for `CCCOc1ccc(/C=N/Nc2ccccc2[N+](=O)[O-])c(OCCC)c1`?
SR-BI DiI-HDL act: -104; Vif imaging: -7; SR-BI HDL uptake: 104*

How did O=c1[nH]c(CN2CCCCC2)nc2c1C1(CCCCC1)Cc1ccccc1-2 do in these assays?
SR-BI DiI-HDL act: -25; Vif imaging: -8; Statin myotox sup: 91*; SR-BI HDL uptake: 25

What do the screens show for `CCOC(=O)N(C)C[C@@H]1OCc2cn(nn2)CCCC(=O)N([C@@H](C)CO)C[C@@H]1C`?
Statin myotox sup: -10

What do the screens show for `C[C@@H]1CN([C@H](C)CO)C(=O)c2cccc(NC(=O)C3CCCCC3)c2O[C@H]1CN(C)C(=O)Nc1ccccc1`?
Statin myotox sup: 25

What do the screens show for `C[C@H]1CN([C@@H](C)CO)C(=O)Cc2cc(NC(=O)Nc3ccc(C(F)(F)F)cc3)ccc2O[C@H]1CN(C)S(=O)(=O)c1cn(C)cn1`?
Statin myotox sup: -192

Results for Cc1cc(NS(=O)(=O)c2ccc(Cl)cc2)nn1CC(=O)NCc1ccco1 ?
SR-BI DiI-HDL act: 22; Vif imaging: 2; Statin myotox sup: 98*; SR-BI HDL uptake: -22

What do the screens show for `O=C(C[C@H]1C=C[C@@H](NC(=O)c2ccncc2)[C@@H](CO)O1)NCC1CCCCC1`?
Statin myotox sup: -3

What do the screens show for `Cc1noc(C)c1S(=O)(=O)Nc1cccc2c1O[C@@H](CN(C)C(=O)NC1CCCCC1)[C@@H](C)CN([C@@H](C)CO)C2=O`?
Statin myotox sup: -21

Results for COc1ccc(CNC(=O)c2cc(-c3ccncc3)nc3c(C)cc(C)cc23)cc1OC ?
SR-BI DiI-HDL act: -72; Vif imaging: 2; SR-BI HDL uptake: 72*

How did CCNC1=C(Cl)C(=O)c2ccccc2C1=O do in these assays?
SR-BI DiI-HDL act: 25; Vif imaging: 4; Statin myotox sup: 10; SR-BI HDL uptake: -1

Results for Cc1nc(S/C(=C/c2ccc(-c3cc(Cl)ccc3C)o2)C(=O)O)n[nH]1 ?
Vif imaging: 52*

Results for CCCNC(=O)N1C[C@H](O)COC[C@@H]2O[C@@H](CC(=O)N[C@@H]3CCN(Cc4ccccc4)C3)CC[C@H]21 ?
Statin myotox sup: 4

Results for COC(=O)c1cc(OC)c(OC)cc1NC(=O)Nc1cccc(C(C)=O)c1 ?
SR-BI DiI-HDL act: 9; Vif imaging: 2; Statin myotox sup: 114*; SR-BI HDL uptake: -9

What do the screens show for `COc1ccc2sc(-c3ccc(SC)cc3)c(-c3ccc(O)cc3)c2c1`?
SR-BI DiI-HDL act: -76; Vif imaging: 2; Statin myotox sup: -51; SR-BI HDL uptake: 76*

What do the screens show for `COc1ccc(Nc2nc(-c3cccc([N+](=O)[O-])c3)nc3ccccc23)c(OC)c1`?
SR-BI DiI-HDL act: -91; Vif imaging: -1; SR-BI HDL uptake: 91*

What do the screens show for `COc1ccc(CN=CC2=C(O)CNC2=O)cc1OC`?
SR-BI DiI-HDL act: 28; Vif imaging: 5; Statin myotox sup: 94*; SR-BI HDL uptake: -28

What do the screens show for `Cc1ccc(-n2nc3c(N4CCC(C(=O)NCCc5cccs5)CC4)nnc(C)c3c2C)cc1`?
SR-BI DiI-HDL act: -21; Vif imaging: 51*; Statin myotox sup: -5; SR-BI HDL uptake: 21

Results for CCC1(C)Cc2c(sc3nc(NN)n(C)c(=O)c23)CO1 (configuration not stated) ?
SR-BI DiI-HDL act: -14; Vif imaging: 5; Statin myotox sup: 144*; SR-BI HDL uptake: 14

Results for Cc1cc(C(=O)N/N=C/c2cc(Br)ccc2OC(=O)c2ccccc2Cl)n[nH]1 ?
SR-BI DiI-HDL act: -87; Vif imaging: -3; Statin myotox sup: 6; SR-BI HDL uptake: 87*

What do the screens show for `O=C(Nc1ccc2nc(-c3cccnc3)[nH]c2c1)C12CC3CC(CC(C3)C1)C2`?
SR-BI DiI-HDL act: -5; Vif imaging: -7; Statin myotox sup: 75*; SR-BI HDL uptake: 5
